Test results from ChEMBL document CHEMBL4007456, “Heterocyclyl Tetracyclines. 1. 7-Trifluoromethyl-8-Pyrrolidinyltetracyclines: Potent, Broad Spectrum Antibacterial Agents with Enhanced Activity against Pseudomonas aeruginosa” (2017).
Values after ≈ are worked out from the molar mass of the structure shown.

System: Klebsiella pneumoniae
Assay: Antibacterial activity against gram-negative Klebsiella pneumoniae KP153 harboring tet(A) by CLSI method
Type: functional
Method in brief: (§1)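 CLSI broth microdilution MIC in fresh cation-adjusted Mueller Hinton broth, supplemented with defibrinated horse blood where appropriate. Compounds serially diluted in sterile deionized water. Runs accepted when comparator antibiotics against ATCC quality-control strains fell within recommended ranges.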

| SMILES | MIC [µg/mL] |
| --- | --- |
| CN(C)[C@@H]1C(O)=C(C(N)=O)C(=O)[C@@]2(O)C(O)=C3C(=O)c4c(O)cc(-c5ccncc5)c(Cl)c4C[C@H]3C[C@@H]12 | > 32 |
| CN1CCCCCC1c1cc(O)c2c(c1Cl)C[C@H]1C[C@H]3[C@H](N(C)C)C(O)=C(C(N)=O)C(=O)[C@@]3(O)C(O)=C1C2=O (some centres undefined) | 1 (≈ 1.79 µM) |
| CN1CCCCC1c1cc(O)c2c(c1Cl)C[C@H]1C[C@H]3[C@H](N(C)C)C(O)=C(C(N)=O)C(=O)[C@@]3(O)C(O)=C1C2=O (some centres undefined) | 1 (≈ 1.83 µM) |

System: Klebsiella pneumoniae
Assay: Antibacterial activity against gram-negative Klebsiella pneumoniae KP194 by CLSI method
Type: functional
Method in brief: (§2)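 Broth microdilution MIC per CLSI in cation-adjusted Mueller Hinton broth, prepared fresh and held at 4 °C. Defibrinated horse blood added where appropriate. Compounds serially diluted in sterile deionized water. Strains from ATCC unless otherwise noted. Runs accepted when comparator antibiotics fell within QC ranges for ATCC quality control strains.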

| SMILES | MIC [µg/mL] |
| --- | --- |
| CN1CCCCCC1c1cc(O)c2c(c1Cl)C[C@H]1C[C@H]3[C@H](N(C)C)C(O)=C(C(N)=O)C(=O)[C@@]3(O)C(O)=C1C2=O (some centres undefined) | 16 (≈ 28.6 µM) |
| CN1CCCCC1c1cc(O)c2c(c1Cl)C[C@H]1C[C@H]3[C@H](N(C)C)C(O)=C(C(N)=O)C(=O)[C@@]3(O)C(O)=C1C2=O (some centres undefined) | 16 (≈ 29.3 µM) |

System: Proteus mirabilis
Assay: Antibacterial activity against gram-negative Proteus mirabilis PM122 by CLSI method
Type: functional
Method in brief: (§3)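 Defibrinated horse blood added where appropriate. Compounds serially diluted in sterile deionized water. Strains from ATCC unless otherwise noted. Runs accepted when comparator antibiotics fell within QC ranges for ATCC quality control strains.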

| SMILES | MIC [µg/mL] |
| --- | --- |
| CN(C)[C@@H]1C(O)=C(C(N)=O)C(=O)[C@@]2(O)C(O)=C3C(=O)c4c(O)cc(-c5ccncc5)c(Cl)c4C[C@H]3C[C@@H]12 | 16 (≈ 30.4 µM) |
| CN1CCCCCC1c1cc(O)c2c(c1Cl)C[C@H]1C[C@H]3[C@H](N(C)C)C(O)=C(C(N)=O)C(=O)[C@@]3(O)C(O)=C1C2=O (some centres undefined) | 4 (≈ 7.14 µM) |
| CN1CCCCC1c1cc(O)c2c(c1Cl)C[C@H]1C[C@H]3[C@H](N(C)C)C(O)=C(C(N)=O)C(=O)[C@@]3(O)C(O)=C1C2=O (some centres undefined) | 1 (≈ 1.83 µM) |

System: Pseudomonas aeruginosa
Assay: Antibacterial activity against gram-negative Pseudomonas aeruginosa PA169 by CLSI method
Type: functional
Method in brief: as §3

| SMILES | MIC [µg/mL] |
| --- | --- |
| CN(C)[C@@H]1C(O)=C(C(N)=O)C(=O)[C@@]2(O)C(O)=C3C(=O)c4c(O)cc(-c5ccncc5)c(Cl)c4C[C@H]3C[C@@H]12 | > 32 |
| CN1CCCCCC1c1cc(O)c2c(c1Cl)C[C@H]1C[C@H]3[C@H](N(C)C)C(O)=C(C(N)=O)C(=O)[C@@]3(O)C(O)=C1C2=O (some centres undefined) | 32 (≈ 57.1 µM) |
| CN1CCCCC1c1cc(O)c2c(c1Cl)C[C@H]1C[C@H]3[C@H](N(C)C)C(O)=C(C(N)=O)C(=O)[C@@]3(O)C(O)=C1C2=O (some centres undefined) | 32 (≈ 58.6 µM) |

System: Acinetobacter baumannii
Assay: Antibacterial activity against gram-negative Acinetobacter baumannii AB250 by CLSI method
Type: functional
Method in brief: as §2

| SMILES | MIC [µg/mL] |
| --- | --- |
| CN(C)[C@@H]1C(O)=C(C(N)=O)C(=O)[C@@]2(O)C(O)=C3C(=O)c4c(O)cc(-c5ccncc5)c(Cl)c4C[C@H]3C[C@@H]12 | 2 (≈ 3.8 µM) |
| CN1CCCCCC1c1cc(O)c2c(c1Cl)C[C@H]1C[C@H]3[C@H](N(C)C)C(O)=C(C(N)=O)C(=O)[C@@]3(O)C(O)=C1C2=O (some centres undefined) | 2 (≈ 3.57 µM) |
| CN1CCCCC1c1cc(O)c2c(c1Cl)C[C@H]1C[C@H]3[C@H](N(C)C)C(O)=C(C(N)=O)C(=O)[C@@]3(O)C(O)=C1C2=O (some centres undefined) | 2 (≈ 3.66 µM) |

System: Stenotrophomonas maltophilia
Assay: Antibacterial activity against gram-negative Stenotrophomonas maltophilia SM256 by CLSI method
Type: functional
Method in brief: as §2

| SMILES | MIC [µg/mL] |
| --- | --- |
| CN(C)[C@@H]1C(O)=C(C(N)=O)C(=O)[C@@]2(O)C(O)=C3C(=O)c4c(O)cc(-c5ccncc5)c(Cl)c4C[C@H]3C[C@@H]12 | 2 (≈ 3.8 µM) |
| CN1CCCCCC1c1cc(O)c2c(c1Cl)C[C@H]1C[C@H]3[C@H](N(C)C)C(O)=C(C(N)=O)C(=O)[C@@]3(O)C(O)=C1C2=O (some centres undefined) | 0.5 (≈ 0.893 µM) |
| CN1CCCCC1c1cc(O)c2c(c1Cl)C[C@H]1C[C@H]3[C@H](N(C)C)C(O)=C(C(N)=O)C(=O)[C@@]3(O)C(O)=C1C2=O (some centres undefined) | 1 (≈ 1.83 µM) |

System: Burkholderia cenocepacia
Assay: Antibacterial activity against gram-negative Burkholderia cenocepacia BC240 by CLSI method
Type: functional
Method in brief: as §3

| SMILES | MIC [µg/mL] |
| --- | --- |
| CN(C)[C@@H]1C(O)=C(C(N)=O)C(=O)[C@@]2(O)C(O)=C3C(=O)c4c(O)cc(-c5ccncc5)c(Cl)c4C[C@H]3C[C@@H]12 | 8 (≈ 15.2 µM) |
| CN1CCCCCC1c1cc(O)c2c(c1Cl)C[C@H]1C[C@H]3[C@H](N(C)C)C(O)=C(C(N)=O)C(=O)[C@@]3(O)C(O)=C1C2=O (some centres undefined) | 8 (≈ 14.3 µM) |
| CN1CCCCC1c1cc(O)c2c(c1Cl)C[C@H]1C[C@H]3[C@H](N(C)C)C(O)=C(C(N)=O)C(=O)[C@@]3(O)C(O)=C1C2=O (some centres undefined) | 8 (≈ 14.7 µM) |

System: Staphylococcus aureus
Assay: Antibacterial activity against gram-positive Staphylococcus aureus SA101 by CLSI method
Type: functional
Method in brief: as §2

| SMILES | MIC [µg/mL] |
| --- | --- |
| CN(C)[C@@H]1C(O)=C(C(N)=O)C(=O)[C@@]2(O)C(O)=C3C(=O)c4c(O)cc(-c5ccncc5)c(Cl)c4C[C@H]3C[C@@H]12 | 0.125 (≈ 0.238 µM) |
| CN1CCCCCC1c1cc(O)c2c(c1Cl)C[C@H]1C[C@H]3[C@H](N(C)C)C(O)=C(C(N)=O)C(=O)[C@@]3(O)C(O)=C1C2=O (some centres undefined) | 0.25 (≈ 0.446 µM) |
| CN1CCCCC1c1cc(O)c2c(c1Cl)C[C@H]1C[C@H]3[C@H](N(C)C)C(O)=C(C(N)=O)C(=O)[C@@]3(O)C(O)=C1C2=O (some centres undefined) | 0.25 (≈ 0.458 µM) |

System: Staphylococcus aureus
Assay: Antibacterial activity against gram-positive Staphylococcus aureus SA161 harboring tet(M) by CLSI method
Type: functional
Method in brief: as §1

| SMILES | MIC [µg/mL] |
| --- | --- |
| CN(C)[C@@H]1C(O)=C(C(N)=O)C(=O)[C@@]2(O)C(O)=C3C(=O)c4c(O)cc(-c5ccncc5)c(Cl)c4C[C@H]3C[C@@H]12 | 0.5 (≈ 0.951 µM) |
| CN1CCCCCC1c1cc(O)c2c(c1Cl)C[C@H]1C[C@H]3[C@H](N(C)C)C(O)=C(C(N)=O)C(=O)[C@@]3(O)C(O)=C1C2=O (some centres undefined) | 2 (≈ 3.57 µM) |
| CN1CCCCC1c1cc(O)c2c(c1Cl)C[C@H]1C[C@H]3[C@H](N(C)C)C(O)=C(C(N)=O)C(=O)[C@@]3(O)C(O)=C1C2=O (some centres undefined) | 4 (≈ 7.33 µM) |

System: Staphylococcus aureus
Assay: Antibacterial activity against gram-positive Staphylococcus aureus SA158 harboring tet(K) by CLSI method
Type: functional
Method in brief: as §1

| SMILES | MIC [µg/mL] |
| --- | --- |
| CN(C)[C@@H]1C(O)=C(C(N)=O)C(=O)[C@@]2(O)C(O)=C3C(=O)c4c(O)cc(-c5ccncc5)c(Cl)c4C[C@H]3C[C@@H]12 | 0.125 (≈ 0.238 µM) |
| CN1CCCCCC1c1cc(O)c2c(c1Cl)C[C@H]1C[C@H]3[C@H](N(C)C)C(O)=C(C(N)=O)C(=O)[C@@]3(O)C(O)=C1C2=O (some centres undefined) | 0.0313 (≈ 0.0559 µM) |
| CN1CCCCC1c1cc(O)c2c(c1Cl)C[C@H]1C[C@H]3[C@H](N(C)C)C(O)=C(C(N)=O)C(=O)[C@@]3(O)C(O)=C1C2=O (some centres undefined) | 0.0313 (≈ 0.0573 µM) |

System: Enterococcus faecalis
Assay: Antibacterial activity against gram-positive Enterococcus faecalis EF159 harboring tet(M) by CLSI method
Type: functional
Method in brief: as §1

| SMILES | MIC [µg/mL] |
| --- | --- |
| CN(C)[C@@H]1C(O)=C(C(N)=O)C(=O)[C@@]2(O)C(O)=C3C(=O)c4c(O)cc(-c5ccncc5)c(Cl)c4C[C@H]3C[C@@H]12 | 0.5 (≈ 0.951 µM) |
| CN1CCCCCC1c1cc(O)c2c(c1Cl)C[C@H]1C[C@H]3[C@H](N(C)C)C(O)=C(C(N)=O)C(=O)[C@@]3(O)C(O)=C1C2=O (some centres undefined) | 2 (≈ 3.57 µM) |
| CN1CCCCC1c1cc(O)c2c(c1Cl)C[C@H]1C[C@H]3[C@H](N(C)C)C(O)=C(C(N)=O)C(=O)[C@@]3(O)C(O)=C1C2=O (some centres undefined) | 2 (≈ 3.66 µM) |

System: Streptococcus pneumoniae
Assay: Antibacterial activity against gram-positive Streptococcus pneumoniae SP160 harboring tet(M) by CLSI method
Type: functional
Method in brief: as §1

| SMILES | MIC [µg/mL] |
| --- | --- |
| CN(C)[C@@H]1C(O)=C(C(N)=O)C(=O)[C@@]2(O)C(O)=C3C(=O)c4c(O)cc(-c5ccncc5)c(Cl)c4C[C@H]3C[C@@H]12 | 4 (≈ 7.61 µM) |
| CN1CCCCCC1c1cc(O)c2c(c1Cl)C[C@H]1C[C@H]3[C@H](N(C)C)C(O)=C(C(N)=O)C(=O)[C@@]3(O)C(O)=C1C2=O (some centres undefined) | 0.5 (≈ 0.893 µM) |
| CN1CCCCC1c1cc(O)c2c(c1Cl)C[C@H]1C[C@H]3[C@H](N(C)C)C(O)=C(C(N)=O)C(=O)[C@@]3(O)C(O)=C1C2=O (some centres undefined) | 0.25 (≈ 0.458 µM) |

System: Streptococcus pneumoniae
Assay: Antibacterial activity against gram-positive Streptococcus pneumoniae SP193 by CLSI method
Type: functional
Method in brief: as §2

| SMILES | MIC [µg/mL] |
| --- | --- |
| CN(C)[C@@H]1C(O)=C(C(N)=O)C(=O)[C@@]2(O)C(O)=C3C(=O)c4c(O)cc(-c5ccncc5)c(Cl)c4C[C@H]3C[C@@H]12 | 0.25 (≈ 0.475 µM) |
| CN1CCCCCC1c1cc(O)c2c(c1Cl)C[C@H]1C[C@H]3[C@H](N(C)C)C(O)=C(C(N)=O)C(=O)[C@@]3(O)C(O)=C1C2=O (some centres undefined) | ≤ 0.0156 |
| CN1CCCCC1c1cc(O)c2c(c1Cl)C[C@H]1C[C@H]3[C@H](N(C)C)C(O)=C(C(N)=O)C(=O)[C@@]3(O)C(O)=C1C2=O (some centres undefined) | ≤ 0.0156 |

System: Escherichia coli
Assay: Antibacterial activity against gram-negative Escherichia coli EC107 by CLSI method
Type: functional
Method in brief: as §2

| SMILES | MIC [µg/mL] |
| --- | --- |
| CN(C)[C@@H]1C(O)=C(C(N)=O)C(=O)[C@@]2(O)C(O)=C3C(=O)c4c(O)cc(-c5ccncc5)c(Cl)c4C[C@H]3C[C@@H]12 | 2 (≈ 3.8 µM) |
| CN1CCCCCC1c1cc(O)c2c(c1Cl)C[C@H]1C[C@H]3[C@H](N(C)C)C(O)=C(C(N)=O)C(=O)[C@@]3(O)C(O)=C1C2=O (some centres undefined) | 0.0625 (≈ 0.112 µM) |
| CN1CCCCC1c1cc(O)c2c(c1Cl)C[C@H]1C[C@H]3[C@H](N(C)C)C(O)=C(C(N)=O)C(=O)[C@@]3(O)C(O)=C1C2=O (some centres undefined) | 0.125 (≈ 0.229 µM) |

System: Escherichia coli
Assay: Antibacterial activity against gram-negative Escherichia coli EC155 harboring tet(A) by CLSI method
Type: functional
Method in brief: as §1

| SMILES | MIC [µg/mL] |
| --- | --- |
| CN(C)[C@@H]1C(O)=C(C(N)=O)C(=O)[C@@]2(O)C(O)=C3C(=O)c4c(O)cc(-c5ccncc5)c(Cl)c4C[C@H]3C[C@@H]12 | > 32 |
| CN1CCCCCC1c1cc(O)c2c(c1Cl)C[C@H]1C[C@H]3[C@H](N(C)C)C(O)=C(C(N)=O)C(=O)[C@@]3(O)C(O)=C1C2=O (some centres undefined) | 2 (≈ 3.57 µM) |
| CN1CCCCC1c1cc(O)c2c(c1Cl)C[C@H]1C[C@H]3[C@H](N(C)C)C(O)=C(C(N)=O)C(=O)[C@@]3(O)C(O)=C1C2=O (some centres undefined) | 1 (≈ 1.83 µM) |
